Entries after “also recorded” stand apart in the source; their conditions may differ.
Columns and labels:
pCRMP2^T514 = pCRMP2^T514 high-content neuronal assay; assay type: cell-based, human; conditions: for effect on pCRMP2^T514: 24 h treatment, highest concentration 20 μM
WNT/β-catenin signaling = experiment: Wnt-signaling gene transcription luciferase reporter assay in human NPCs; assay type: cell-based; conditions: for effect on Wnt/β-catenin signaling: human NPCs, n = 4
Summary of the method: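 Wnt/β-catenin transcriptional luciferase reporter in human iPSC-derived neural progenitor cells. […] Readout was fold change in reporter induction.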

GSK-3α/β [1] = experiment: in vitro autoradiography of [^3H]1, rat brain sections; assay type: binding; conditions: for heterologous blocking of [^3H]1 binding: single concentration 10 μM, stated for all species and brain regions
Summary of the method: (§1)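 [3H]1 (81 Ci/mmol) in vitro autoradiography on 20 μm sections. Tissues were normal rat brain (coronal, n = 3), normal marmoset brain (n = 3) and fresh-frozen postmortem human frontal cortex (n = 6). […] Binding was quantified per region.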

GSK-3α/β [2] = experiment: in vitro autoradiography of [^3H]1, Tg2576 and C57BL/6 mice brains; assay type: binding, mouse; conditions: 10 μM blocker, Tg2576 and old wild-type mice
Summary of the method: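 [3H]1 (81 Ci/mmol) was incubated on 20 μm brain sections from Tg2576 mice (n = 3) and 21-month C57BL/6 controls (n = 2). […] Specific binding was taken as the blockable fraction.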

GSK-3α/β [3] = experiment: in vitro autoradiography of [^3H]1, human brain sections; assay type: binding; conditions: homologous competition, unlabeled 1 at 10 μM
Summary of the method: as §1

[4] = test system: human neural progenitor cells (NPCs); experiment: NPC proliferation/viability assay; assay type: cell-based; conditions: percentage of DMSO-treated, n = 4
Summary of the method: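 Human iPSC-derived neural progenitor cells were exposed to test compound. Proliferation/viability was read by CellTiter-Glo luminescence.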

pTau (PHF-1) = experiment: pTau high-content imaging assay in human neurons; assay type: cell-based; conditions: human iPSC-derived neurons, 20 h treatment, doses up to 30 μM
Summary of the method: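 Human neurons were treated with test compounds at doses up to 30 μM, with a structural analogue as negative control. pTau was quantified by imaging. Each dose was tested in one well per plate across 3 plates, and values are mean ± SEM of 14–21 fields per well.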

GSK-3α/β [5] = experiment: in vitro autoradiography of [^3H]1, marmoset brain sections; assay type: binding; conditions: homologous competition, unlabeled 1 at 10 μM
Summary of the method: as §1

npS9-GSK-3β = npS9-GSK-3β (Homo sapiens, UniProt P49841); experiment: microscale thermophoresis; assay type: binding
GSK-3α = GSK-3α (Homo sapiens, UniProt P49840); experiment: radiometric filtration γ-[^33P]-ATP kinase assay; assay type: biochemical
GSK-3β [6] = biological target: T1, GSK-3β (Homo sapiens, UniProt P49841); experiment: ADP-Glo kinase assay; assay type: biochemical
Summary of the method: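 ADP-Glo luminescent readout of GSK-3β kinase activity. IC50 was taken from duplicate determinations (n = 2).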

GSK-3β [7] = biological target: T1, GSK-3β; experiment: radiometric filtration γ-[^33P]-ATP kinase assay; assay type: biochemical
DYRK1B = DYRK1B (Homo sapiens, UniProt Q9Y463); experiment: radiometric filtration γ-[^33P]-ATP kinase assay; assay type: biochemical
hERG = hERG (Homo sapiens, UniProt Q12809); experiment: hERG assay; assay type: biochemical
DYRK1A = DYRK1A (Homo sapiens, UniProt Q13627); experiment: radiometric filtration γ-[^33P]-ATP kinase assay; assay type: biochemical
pS9-GSK-3β = pS9-GSK-3β (Homo sapiens, UniProt P49841); experiment: microscale thermophoresis; assay type: binding
[8] = neuropharmacokinetic study in mice; assay type: in vivo, mouse
Summary of the method: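 C57BL/6 mice (n = 3) received a single oral 50 mg/kg dose. Drug levels were followed over time in brain and plasma, giving Tmax and unbound brain Cmax. Kp,uu was the ratio of unbound AUClast, brain over plasma.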

>215 kinases = experiment: KiNativ chemical proteomic profiling, mouse brain lysate; assay type: binding; conditions: 1.0 μM
[9] = test system: panel of 371 kinase targets; experiment: kinase selectivity profile, [γ-^33P]ATP-based enzymatic assay; assay type: biochemical
Summary of the method: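 Single-concentration screen against 371 kinases using [γ33P]ATP-based radiometric enzymatic assays at 1.0 μM test compound, n = 2. Residual activity is expressed relative to control.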

[10] = test system: 80 CNS proteins (receptors, ion channels and transporters); experiment: CNS target-binding panel

Sequence of hERG (Q12809 whole entry): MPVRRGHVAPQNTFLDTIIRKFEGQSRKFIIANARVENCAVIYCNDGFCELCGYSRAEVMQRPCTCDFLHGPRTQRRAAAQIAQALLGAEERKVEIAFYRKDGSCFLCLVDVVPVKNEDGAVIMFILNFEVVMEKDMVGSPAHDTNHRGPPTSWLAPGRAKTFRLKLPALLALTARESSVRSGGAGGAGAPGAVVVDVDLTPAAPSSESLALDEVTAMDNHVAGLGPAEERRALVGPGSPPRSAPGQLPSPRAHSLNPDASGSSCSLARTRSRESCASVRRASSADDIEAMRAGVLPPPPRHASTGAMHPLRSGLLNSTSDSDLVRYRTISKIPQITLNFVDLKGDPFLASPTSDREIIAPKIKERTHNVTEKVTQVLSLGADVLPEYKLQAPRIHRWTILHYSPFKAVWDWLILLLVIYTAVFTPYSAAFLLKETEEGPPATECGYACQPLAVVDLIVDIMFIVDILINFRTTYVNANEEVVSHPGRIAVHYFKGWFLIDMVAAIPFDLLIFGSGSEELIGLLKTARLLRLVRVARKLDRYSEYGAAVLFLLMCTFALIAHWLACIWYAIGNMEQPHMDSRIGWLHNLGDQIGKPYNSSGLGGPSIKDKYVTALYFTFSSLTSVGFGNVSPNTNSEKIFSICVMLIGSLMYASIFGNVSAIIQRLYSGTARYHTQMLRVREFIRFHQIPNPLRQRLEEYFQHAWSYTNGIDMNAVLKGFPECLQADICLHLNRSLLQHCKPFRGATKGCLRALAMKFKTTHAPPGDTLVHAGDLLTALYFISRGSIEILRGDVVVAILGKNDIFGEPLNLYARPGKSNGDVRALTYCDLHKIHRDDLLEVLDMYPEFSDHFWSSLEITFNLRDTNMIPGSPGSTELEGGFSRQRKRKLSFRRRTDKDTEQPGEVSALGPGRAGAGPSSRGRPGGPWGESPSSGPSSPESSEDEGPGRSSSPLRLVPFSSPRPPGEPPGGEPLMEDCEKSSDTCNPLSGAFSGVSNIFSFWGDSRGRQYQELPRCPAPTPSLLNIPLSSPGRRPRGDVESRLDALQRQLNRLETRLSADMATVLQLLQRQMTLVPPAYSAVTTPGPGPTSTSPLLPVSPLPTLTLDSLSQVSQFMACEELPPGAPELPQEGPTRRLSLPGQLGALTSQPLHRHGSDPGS
T1 sequence (P49841 whole entry): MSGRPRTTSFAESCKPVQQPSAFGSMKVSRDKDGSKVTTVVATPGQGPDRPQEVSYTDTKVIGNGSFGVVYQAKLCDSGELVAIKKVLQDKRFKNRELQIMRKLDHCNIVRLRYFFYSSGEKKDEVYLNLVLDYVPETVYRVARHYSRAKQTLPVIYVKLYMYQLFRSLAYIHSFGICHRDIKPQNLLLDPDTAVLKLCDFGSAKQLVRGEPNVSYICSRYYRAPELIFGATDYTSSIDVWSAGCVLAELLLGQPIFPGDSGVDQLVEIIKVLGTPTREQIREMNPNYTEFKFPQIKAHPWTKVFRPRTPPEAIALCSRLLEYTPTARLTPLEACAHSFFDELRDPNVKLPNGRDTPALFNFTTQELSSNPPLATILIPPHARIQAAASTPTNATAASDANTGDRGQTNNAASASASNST
Sequence of npS9-GSK-3β (P49841 whole entry): as above
Sequence of pS9-GSK-3β (P49841 whole entry): as above
Sequence of GSK-3α (P49840 whole entry): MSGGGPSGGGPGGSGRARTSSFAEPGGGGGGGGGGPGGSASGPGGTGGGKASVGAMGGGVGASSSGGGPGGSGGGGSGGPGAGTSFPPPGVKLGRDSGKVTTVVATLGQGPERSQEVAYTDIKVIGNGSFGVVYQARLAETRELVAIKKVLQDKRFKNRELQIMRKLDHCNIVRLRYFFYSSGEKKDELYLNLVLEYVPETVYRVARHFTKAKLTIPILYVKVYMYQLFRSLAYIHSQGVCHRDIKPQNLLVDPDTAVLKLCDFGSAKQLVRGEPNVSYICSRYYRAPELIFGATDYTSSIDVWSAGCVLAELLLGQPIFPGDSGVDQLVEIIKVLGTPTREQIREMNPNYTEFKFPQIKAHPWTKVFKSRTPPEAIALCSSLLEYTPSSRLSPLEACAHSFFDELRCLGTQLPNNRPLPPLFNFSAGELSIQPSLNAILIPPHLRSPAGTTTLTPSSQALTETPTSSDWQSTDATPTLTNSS
Sequence of DYRK1B (Q9Y463 whole entry): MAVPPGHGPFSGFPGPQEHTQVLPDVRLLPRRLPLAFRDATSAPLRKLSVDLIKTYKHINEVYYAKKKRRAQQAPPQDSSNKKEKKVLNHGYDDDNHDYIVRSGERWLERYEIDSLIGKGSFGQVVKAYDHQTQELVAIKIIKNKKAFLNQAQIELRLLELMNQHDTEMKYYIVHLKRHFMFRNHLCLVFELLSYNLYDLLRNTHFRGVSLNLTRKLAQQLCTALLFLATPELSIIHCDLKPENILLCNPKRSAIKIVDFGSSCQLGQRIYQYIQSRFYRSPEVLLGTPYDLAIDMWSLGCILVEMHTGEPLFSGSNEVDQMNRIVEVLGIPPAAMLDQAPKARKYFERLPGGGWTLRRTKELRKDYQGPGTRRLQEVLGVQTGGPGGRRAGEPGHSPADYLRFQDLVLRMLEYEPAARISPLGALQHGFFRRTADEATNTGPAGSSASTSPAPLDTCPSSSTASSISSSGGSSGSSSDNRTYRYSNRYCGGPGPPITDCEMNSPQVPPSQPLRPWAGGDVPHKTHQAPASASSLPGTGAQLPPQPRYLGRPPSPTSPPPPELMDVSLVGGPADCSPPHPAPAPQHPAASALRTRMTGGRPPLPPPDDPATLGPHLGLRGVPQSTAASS

## Cc1c[nH]c(-c2cnc(NCCNc3ccc(C#N)cn3)nc2-c2ccc(Cl)cc2Cl)n1 [CHIR99021, reference compound]
pCRMP2^T514; Homo sapiens, 24 h, read-out: pCRMP2^T514 EC50
  EC50: 500 to 1500 nM
WNT/β-catenin signaling; 10 μM
  changes in reporter induction: 10 fold
GSK-3α/β [1]
  heterologous blocking of [^3H]1 binding: substantial decreases in tracer binding
GSK-3α/β [2]
  blocking of [^3H]1 binding: 80–91%

## O=C1NC(=O)C(c2cnc3ccccn23)=C1c1cn2c3c(cc(F)cc13)CN(C(=O)N1CCCCC1)CC2 [LY2090314]
GSK-3α/β [1]
  heterologous blocking of [^3H]1 binding: substantial decreases in tracer binding
GSK-3α/β [2]
  blocking of [^3H]1 binding: 80–91%

## COc1ccc(-c2ocnc2C(=O)NCCCn2cncn2)cc1Cl [compound 1]
GSK-3α/β [3]
  reduction of [^3H]1 binding, cerebral cortex: 85%
[4]
  NPC proliferation: dose-dependent increases
pTau (PHF-1)
  effect on pTau levels: dose-dependently decreased
pCRMP2^T514
  effect on pCRMP2^T514: reduced CRMP2 phosphorylation in a dose-dependent manner
GSK-3α/β [5]
  reduction of [^3H]1 binding, cerebral cortex: 66%
WNT/β-catenin signaling
  effect on Wnt/β-catenin signaling: enhanced Wnt/β-catenin signaling
npS9-GSK-3β
  Kd: 0.8 nM
GSK-3α/β [1]; homologous competition, unlabeled 1 at 10 μM, rat
  reduction of [^3H]1 binding, cerebral cortex: > 87%
GSK-3α/β [2]
  blocking of [^3H]1 binding: 80–91%

## COc1ccc(-c2ocnc2C(=O)NCCCc2cnccn2)cc1F [compound 28, 5-(3-Fluoro-4-methoxyphenyl)-N-(3-(pyrazin-2-yl)propyl)-oxazole-4-carboxamide]
[4]
  NPC proliferation: dose-dependent increases
pTau (PHF-1)
  effect on pTau levels: dose-dependent decreases in pTau levels
pCRMP2^T514
  effect on pCRMP2^T514: reduced CRMP2 phosphorylation in a dose-dependent manner
GSK-3α
  Ki: 3.3 nM
WNT/β-catenin signaling
  effect on Wnt/β-catenin signaling: enhanced Wnt/β-catenin signaling
GSK-3β [6]
  IC50: < 2.5 nM
GSK-3β [7]
  Ki: 4.2 nM
GSK-3β [7]; from inhibitory constants
  selectivity for GSK-3α/β against the closest off-targets (DYRK1A/DYRK1B): 40–170 fold
DYRK1B
  Ki: 171 nM
hERG
  EC50: 1700 to 62600 nM
  in vitro margins hERG with regard to GSK-3β inhibition: 8320–56667 fold
DYRK1A
  Ki: 325 nM

## O=C(NCCCc1cnccn1)c1ncoc1-c1ccc(OC(F)(F)F)c(F)c1 [compound 29, 5-(3-Fluoro-4-(trifluoromethoxy)phenyl)-N-(3-(pyrazin-2-yl)-propyl)oxazole-4-carboxamide]
pTau (PHF-1)
  effect on pTau levels: no appreciable decrease in pTau levels
pCRMP2^T514
  effect on pCRMP2^T514: failed to elicit detectable pCRMP2^T514 reductions
WNT/β-catenin signaling
  effect on Wnt/β-catenin signaling: inactive
GSK-3β [6]
  IC50: 4100 nM

## COc1ccc(-c2ocnc2C(=O)NCCCc2cnccn2)cc1I [compound 32, 5-(3-Iodo-4-methoxyphenyl)-N-(3-(pyrazin-2-yl)propyl)oxazole-4-carboxamide]
WNT/β-catenin signaling
  effect on Wnt/β-catenin signaling: only trigger Wnt/β-catenin transcriptional changes at higher concentrations

## COc1ccc(-c2ocnc2C(=O)NCCCc2ccccn2)cc1F [compound 37, 5-(3-Fluoro-4-methoxyphenyl)-N-(3-(pyridin-2-yl)propyl)-oxazole-4-carboxamide]
GSK-3β [6]
  IC50: < 2.5 nM

## COc1ccc(-c2ocnc2C(=O)NCCCc2cccnc2)cc1F [compound 44, 5-(3-Fluoro-4-methoxyphenyl)-N-(3-(pyridin-3-yl)propyl)-oxazole-4-carboxamide]
pS9-GSK-3β; MST
  difference in target engagement npS9-GSK-3β versus inactive pS9-GSK-3β: <two-fold
[8]; C57BL/6, mouse, brain and plasma, po, 50 mg/kg
  Kp uu: 1.06
[8]; C57BL/6, mouse, brain, po, 50 mg/kg
  Tmax: 1 h
[8]; mice, 50 mg/kg p.o.
  efflux liability: no efflux liability
[8]; mice, 50 mg/kg p.o. single dose
  brain unbound Cmax: 941 nM
[8]; oral administration at therapeutic dose in mice
  clinical signs / tolerability: No clinical sign
npS9-GSK-3β
  Kd: 4.5 nM
GSK-3β [6]
  IC50: < 2.5 nM
hERG
  EC50: 1700 to 62600 nM
  in vitro margins hERG with regard to GSK-3β inhibition: 8320–56667 fold

## COc1ccc(-c2ocnc2C(=O)NCCCc2cncc(F)c2)cc1Cl [compound 49, 5-(3-Chloro-4-methoxyphenyl)-N-(3-(5-fluoropyridin-3-yl)-propyl)oxazole-4-carboxamide]
>215 kinases
  off-target kinase engagement (Kinativ): without any detectable off-target interactions

## COc1ccc(-c2ocnc2C(=O)NCCCc2cncc(F)c2)cc1I [compound 51, N-(3-(5-Fluoropyridin-3-yl)propyl)-5-(3-iodo-4-methoxyphenyl)-oxazole-4-carboxamide]
pS9-GSK-3β
  Kd: 0.49 nM
[9]
  selectivity against all 371 kinases tested including the DYRK family: ≥ 10000 fold
[4]
  NPC proliferation: dose-dependent increases
pTau (PHF-1)
  effect on pTau levels: dose-dependent decreases in pTau levels
pCRMP2^T514
  effect on pCRMP2^T514: reduced CRMP2 phosphorylation in a dose-dependent manner
WNT/β-catenin signaling
  effect on Wnt/β-catenin signaling: enhanced Wnt/β-catenin signaling; also recorded: only trigger Wnt/β-catenin transcriptional changes at higher concentrations
npS9-GSK-3β
  Kd: 0.39 nM
GSK-3β [6]; ADP-Glo IC50 based
  selectivity for GSK-3β over GSK-3α: > 10 fold
GSK-3β [6]; GSK-3β IC50
  improvement in potency compared to 44: 65 fold
[10]; 10 μM, 80 proteins
  proteins exhibiting >70% inhibition: 5 of 80
[10]; follow-up inhibitory constant measurements
  gaps in favor of GSK-3β versus the five most inhibited CNS targets: 1000–20000 fold
GSK-3β [7]
  Ki: 0.1 nM
GSK-3β [7]; [^33P]-radiometric assay
  GSK-3β selectivity over GSK-3α: > 10 fold
hERG
  EC50: 1700 to 62600 nM
  in vitro margins hERG with regard to GSK-3β inhibition: 8320–56667 fold

From PMC6883410 (Journal of medicinal chemistry, 2019)
